Data as given in ChEMBL document CHEMBL3576776, “3-Nitroasterric Acid Derivatives from an Antarctic Sponge-Derived Pseudogymnoascus sp. Fungus” (2015).

Experiments:
Assay type in all cases: functional
Pseudomonas aeruginosa = assay: Antibacterial activity against Pseudomonas aeruginosa PAO1
Procedure, shortened: (§1)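 Compounds serially diluted twofold in DMSO to give 10 concentrations starting at 64 μg/mL; bacterial and fungal strains exposed by previously described methods. MIC taken as lowest concentration inhibiting ≥95% of growth after overnight incubation. Data processed to give MIC; assay robustness RZ′ factor 0.89–0.97 across experiments.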

Acinetobacter baumannii = assay: Antibacterial activity against Acinetobacter baumannii CL 5973; procedure, shortened: as §1
Escherichia coli = assay: Antibacterial activity against Escherichia coli MB2884; procedure, shortened: as §1
Staphylococcus aureus [1] = assay: Antibacterial activity against methicillin-sensitive Staphylococcus aureus EPI167
Procedure, shortened: (§2)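 Compounds twofold serially diluted in DMSO, 10 concentrations starting at 64 μg/mL. Growth inhibition read after overnight incubation. MIC taken as the lowest concentration inhibiting ≥95% of growth. Assay robustness RZ′ factor 0.89–0.97.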

Staphylococcus aureus [2] = assay: Antibacterial activity against methicillin-resistant Staphylococcus aureus MB5393; procedure, shortened: as §2
Candida albicans [3] = assay: Antifungal activity against Candida albicans MY1055; procedure, shortened: as §1
Candida albicans [4] = assay: Antifungal activity against Candida albicans ATCC64124; procedure, shortened: as §1
Aspergillus fumigatus = assay: Antifungal activity against Aspergillus fumigatus ATCC46645; procedure, shortened: as §1

Measured: MIC95

COC(=O)c1c(Oc2cc(C)cc(O)c2C(=O)OCC(C)C(=O)OC)c(OC)cc(O)c1[N+](=O)[O-] (configuration not stated)
> 64 µg/mL: Pseudomonas aeruginosa | Acinetobacter baumannii | Escherichia coli | Staphylococcus aureus [1] | Staphylococcus aureus [2] | Candida albicans [3] | Candida albicans [4] | Aspergillus fumigatus

COC(=O)c1c(Oc2cc(C)cc(O)c2C(=O)OCC(C)C(=O)O)c(OC)cc(O)c1[N+](=O)[O-] (configuration not stated)
> 64 µg/mL: Pseudomonas aeruginosa | Acinetobacter baumannii | Escherichia coli | Staphylococcus aureus [1] | Staphylococcus aureus [2] | Candida albicans [3] | Candida albicans [4] | Aspergillus fumigatus

COC(=O)c1c(Oc2cc(C)cc(O)c2C(=O)OC(C)C(=O)O)c(OC)cc(O)c1[N+](=O)[O-] (configuration not stated)
> 64 µg/mL: Pseudomonas aeruginosa | Acinetobacter baumannii | Escherichia coli | Staphylococcus aureus [1] | Staphylococcus aureus [2] | Candida albicans [3] | Candida albicans [4] | Aspergillus fumigatus

COC(=O)c1c(Oc2cc(C)cc(O)c2C(=O)O)c(OC)cc(O)c1[N+](=O)[O-]
> 64 µg/mL: Pseudomonas aeruginosa | Acinetobacter baumannii | Escherichia coli | Staphylococcus aureus [1] | Staphylococcus aureus [2] | Candida albicans [3] | Candida albicans [4] | Aspergillus fumigatus
